The subject of series [1] is Mus musculus. Put plainly: Antinociceptive activity in Swiss webster mouse assessed as latency response at 40 mg/kg, ip administered 30 mins prior to 1 mg/kg, ip mu-opioid receptor antagonist, CTOP challenge measured up to 7 hrs by warm water-tail flick test. Type of series: functional, organism-based. The method, boiled down:
(§1)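 Mice habituated to a restraint cylinder 20 min/day for 5 days. Tail tip (2 cm) immersed in 50 ± 0.5 °C water; tail-withdrawal latency recorded, 16 s cut-off. Latency taken at baseline and up to 7 h after dosing. Vehicle Tween 20 5%. Means ± SEM, n = 6 mice/group; repeated-measures two-way ANOVA with Bonferroni post hoc.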

Series [2] relates to Mus musculus. Put plainly: Antinociceptive activity in Swiss webster mouse assessed as latency response at 40 mg/kg, ip administered 15 mins after 0.5 mg/kg, sc kappa-opioid receptor antagonist, nor-BNI challenge measured up to 7 hrs by warm water-tail flick test. It is filed as functional, organism-based. The method, boiled down: as §1
The subject of series [3] is Mus musculus. Put plainly: Antinociceptive activity in Swiss webster mouse assessed as latency response at 40 mg/kg, ip administered 15 mins after 5 mg/kg, ip nonselective opioid receptor antagonist, naloxone challenge measured up to 7 hrs by warm water-tail flick test. It is filed as functional, organism-based. The method, boiled down:
as §1

In series [4] the test system is Mus musculus. The series can be described thus: Antinociceptive activity in ip dosed Swiss webster mouse assessed as increase in latency response […] by warm water-tail flick test. It is filed as functional, organism-based.
In series [5] the test system is Mus musculus. The series can be described thus: Antinociceptive activity in Swiss webster mouse assessed as latency response at 40 mg/kg, ip administered 5 mins after 3 mg/kg, sc delta-opioid receptor antagonist, naltrindole challenge measured up to 7 hrs by warm water-tail flick test. It is filed as functional, organism-based. The method, boiled down:
as §1

In series [6] the test system is Mus musculus. Put plainly: Toxicity in Swiss webster mouse assessed as effect on motor performance at 40 mg/kg, ip measured after 30 mins by rotarod test. It is filed as organism-based. Further details: dose 40 mg/kg, route intraperitoneal. The note with it: in vivo, 0.5 h. A digest of the protocol:
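Rotarod. Mice pre-selected 24 h earlier; those failing to stay on the bar for two consecutive 120 s periods were excluded. Dosing ip: test agent 40 mg/kg, or vehicle (Tween 20 5%, 200 μL). Time on rod recorded up to 120 s and reported as group mean time (s). n = 6/group; ANOVA with Tukey post hoc.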

The test system of series [7] is Mus musculus. The series can be described thus: Activation of neurons in Swiss webster mouse periaqueductal gray assessed as increase in number of Fos-positive cells at 5 to 40 mg/kg, ip measured after 2 hrs by immunohistochemical analysis. Type of series: functional, organism-based. A digest of the protocol: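 Mice given 5, 10, 20 or 40 mg/kg ip or vehicle, perfused 2 h later. Frozen 20 μm transverse periaqueductal gray sections: PBS washes, 0.1 M glycine, blocked in 1% BSA, overnight rabbit anti-Fos, then 1 h Alexa Fluor 594 anti-rabbit. No-primary control included. Fos-positive cells counted; n = 6/group; ANOVA with Tukey post hoc.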

Series [8] relates to Mus musculus. The series can be described thus: Antinociceptive activity in Swiss webster mouse assessed as latency response at 40 mg/kg, ip administered 30 mins after 2 mg/kg, ip KATP channel blocker, glibenclamide challenge measured up to 7 hrs by warm water-tail flick test. It is filed as functional, organism-based. The method, boiled down:
as §1

For series [9], the system named is Mus musculus. Put plainly: Toxicity in Swiss webster mouse assessed as decrease in time stayed on rotarod at 10 mg/kg, ip measured after 30 mins by rotarod test. It is filed as organism-based. Further details: dose 10 mg/kg, route intraperitoneal. The note with it: in vivo, 0.5 h.
Series [10] has as its system Mus musculus. Put plainly: Antinociceptive activity in Swiss webster mouse assessed as increase in latency response at 5 mg/kg sc administered 40 mins prior to test measured for 3 hrs by warm water-tail flick test. Type of series: functional, organism-based. Also on record: dose 5 mg/kg. A digest of the protocol: as §1

This note sets out measurements from ChEMBL document CHEMBL2331556, “Evidence for the involvement of descending pain-inhibitory mechanisms in the antinociceptive effect of hecogenin acetate” (J Nat Prod, 2013).

Structures are written as SMILES. Active and inactive are the calls of the source.

On to `CC(=O)O[C@H]1CC[C@@]2(C)[C@@H](CC[C@@H]3[C@@H]2CC(=O)[C@]2(C)[C@@H]4[C@H](C[C@@H]32)O[C@]2(CC[C@@H](C)CO2)[C@H]4C)C1` [HECOGENIN ACETATE], for which the outcome with Mus musculus [1], in the series with Mus musculus [2], with Mus musculus [3], in the series on Mus musculus [5] and in the series with Mus musculus [8] was inactive. The Activity result in the series with Mus musculus [4] was “Dose-dependent effect”; in the series with Mus musculus [6], “Non-toxic”. Also, the result with Mus musculus [7] was Active.

As for `CN1C(=O)CN=C(c2ccccc2)c2cc(Cl)ccc21` [DIAZEPAM], the Activity entry with Mus musculus [9] was “Toxic”.

For `CN1CC[C@]23c4c5ccc(O)c4O[C@H]2[C@@H](O)C=C[C@H]3[C@H]1C5`, the result in the series on Mus musculus [10] was Active.
